Laboratory results from ChEMBL document CHEMBL3124806, “Imidazopyridine-fused [1,3]-diazepinones: synthesis and antiproliferative activity” (Eur J Med Chem, 2014).

What was measured:
Assay type in all cases: functional
NCI-H322M = assay: Cytotoxicity against human NCI-H322M cells assessed as cell growth at 10 uM after 48 hrs by SRB assay relative to untreated control; settings: read-out: Activity
Procedure, shortened: (§1)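 NCI-60 one-dose screen: each agent added at 10 µM, cultures incubated 48 h. Endpoint by sulforhodamine B protein-binding dye read spectrophotometrically; growth expressed as percent of untreated control cells.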

SK-MEL-28 = assay: Cytotoxicity against human SK-MEL-28 cells assessed as cell growth at 10 uM after 48 hrs by SRB assay relative to untreated control; settings: SK-MEL-28, 48 h, read-out: Activity
Procedure, shortened: (§2)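 NCI-60 single-dose screen. Compounds were added to the cultures at 10 μM and incubated for 48 h. The end point was sulforhodamine B protein staining read spectrophotometrically. Growth is reported as percent of untreated control cells.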

A498 = assay: Cytotoxicity against human A498 cells assessed as cell growth at 10 uM after 48 hrs by SRB assay relative to untreated control; settings: A498, 48 h, read-out: Activity
Procedure, shortened: (§3)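 NCI-60 panel screen at a single concentration of 10 μM with 48 h incubation. Cell density measured by sulforhodamine B protein-binding dye and read spectrophotometrically. Growth expressed as percent of untreated control cells.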

COLO 205 = assay: Cytotoxicity against human COLO205 cells assessed as cell growth at 10 uM after 48 hrs by SRB assay relative to untreated control; settings: COLO 205, 48 h, read-out: Activity; procedure, shortened: as §3
LOX IMVI = assay: Cytotoxicity against human LOXIMVI cells assessed as cell growth at 10 uM after 48 hrs by SRB assay relative to untreated control; settings: read-out: Activity; procedure, shortened: as §3
SNB-75 = assay: Cytotoxicity against human SNB75 cells assessed as cell growth at 10 uM after 48 hrs by SRB assay relative to untreated control; settings: SNB-75, 48 h, read-out: Activity; procedure, shortened: as §2
K562 = assay: Cytotoxicity against human K562 cells assessed as cell growth at 10 uM after 48 hrs by SRB assay relative to untreated control; settings: K562, 48 h, read-out: Activity; procedure, shortened: as §3
RXF 393 = assay: Cytotoxicity against human RXF393 cells assessed as cell growth at 10 uM after 48 hrs by SRB assay relative to untreated control; settings: RXF 393, 48 h, read-out: Activity; procedure, shortened: as §1
SNB-19 = assay: Cytotoxicity against human SNB19 cells assessed as cell growth at 10 uM after 48 hrs by SRB assay relative to untreated control; settings: SNB-19, 48 h, read-out: Activity; procedure, shortened: as §2
NCI-H460 = assay: Cytotoxicity against human NCI-H460 cells assessed as cell growth at 10 uM after 48 hrs by SRB assay relative to untreated control; settings: NCI-H460, 48 h, read-out: Activity; procedure, shortened: as §1
SR = assay: Cytotoxicity against human SR cells assessed as cell growth at 10 uM after 48 hrs by SRB assay relative to untreated control; settings: read-out: Activity; procedure, shortened: as §2
BT-549 = assay: Cytotoxicity against human BT549 cells assessed as cell growth at 10 uM after 48 hrs by SRB assay relative to untreated control; settings: BT-549, 48 h, read-out: Activity; procedure, shortened: as §3
HL-60(TB) = assay: Cytotoxicity against human HL-60(TB) cells assessed as cell growth at 10 uM after 48 hrs by SRB assay relative to untreated control; settings: HL-60, 48 h, read-out: Activity
Procedure, shortened: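 NCI-60 human tumour cell line panel; a single 10 µM concentration was added to the cultures and incubated 48 h. Endpoint was sulforhodamine B protein-binding dye read spectrophotometrically, with growth reported as percent of untreated control cells.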

MDA-MB-468 = assay: Cytotoxicity against human MDA-MB-468 cells assessed as cell growth at 10 uM after 48 hrs by SRB assay relative to untreated control; settings: MDA-MB-468, 48 h, read-out: Activity; procedure, shortened: as §1
MCF7 = assay: Cytotoxicity against human MCF7 cells assessed as cell growth at 10 uM after 48 hrs by SRB assay relative to untreated control; settings: MCF7, 48 h, read-out: Activity; procedure, shortened: as §3
OVCAR-3 = assay: Cytotoxicity against human OVCAR3 cells assessed as cell growth at 10 uM after 48 hrs by SRB assay relative to untreated control; settings: OVCAR-3, 48 h, read-out: Activity; procedure, shortened: as §1
[1] = Cytotoxicity against human OVCAR5 cells assessed as cell growth at 10 uM after 48 hrs by SRB assay relative to untreated control; settings: OVCAR-5, 48 h, read-out: Activity; procedure, shortened: as §1
RPMI-8226 = assay: Cytotoxicity against human RPMI8226 cells assessed as cell growth at 10 uM after 48 hrs by SRB assay relative to untreated control; settings: RPMI-8226, 48 h, read-out: Activity; procedure, shortened: as §1
OVCAR-8 = assay: Cytotoxicity against human OVCAR8 cells assessed as cell growth at 10 uM after 48 hrs by SRB assay relative to untreated control; settings: OVCAR-8, 48 h, read-out: Activity; procedure, shortened: as §1
UACC-62 = assay: Cytotoxicity against human UACC62 cells assessed as cell growth at 10 uM after 48 hrs by SRB assay relative to untreated control; settings: UACC-62, 48 h, read-out: Activity; procedure, shortened: as §2
MDA-MB-435 = assay: Cytotoxicity against human MDA-MB-435 cells assessed as cell growth at 10 uM after 48 hrs by SRB assay relative to untreated control; settings: MDA-MB-435, 48 h, read-out: Activity; procedure, shortened: as §1
[2] = Cytotoxicity against human UO31 cells assessed as cell growth at 10 uM after 48 hrs by SRB assay relative to untreated control; settings: UO-31, 48 h, read-out: Activity; procedure, shortened: as §2
SF-539 = assay: Cytotoxicity against human SF539 cells assessed as cell growth at 10 uM after 48 hrs by SRB assay relative to untreated control; settings: SF-539, 48 h, read-out: Activity; procedure, shortened: as §1
MOLT-4 = assay: Cytotoxicity against human MOLT4 cells assessed as cell growth at 10 uM after 48 hrs by SRB assay relative to untreated control; settings: MOLT-4, 48 h, read-out: Activity; procedure, shortened: as §1
CAKI-1 = assay: Cytotoxicity against human Caki1 cells assessed as cell growth at 10 uM after 48 hrs by SRB assay relative to untreated control; settings: CAKI-1, 48 h, read-out: Activity; procedure, shortened: as §3
TK-10 = assay: Cytotoxicity against human TK10 cells assessed as cell growth at 10 uM after 48 hrs by SRB assay relative to untreated control; settings: TK-10, 48 h, read-out: Activity; procedure, shortened: as §2
[3] = Cytotoxicity against human Hs578T cells assessed as cell growth at 10 uM after 48 hrs by SRB assay relative to untreated control; settings: Hs-578T, read-out: Activity; procedure, shortened: as §3

O=C1Nc2nc3ccccn3c2C(=O)[C@H](Cc2ccccc2)N1
growth at 10 µM (NCI-H322M): 103% | growth at 10 µM (SK-MEL-28): 114% | growth at 10 µM (A498): 94% | growth at 10 µM (COLO 205): 126% | growth at 10 µM (LOX IMVI): 93.5% | growth at 10 µM (SNB-75): 79.1% | growth at 10 µM (K562): 106% | growth at 10 µM (RXF 393): 105% | growth at 10 µM (SNB-19): 103% | growth at 10 µM (NCI-H460): 103% | growth at 10 µM (SR): 107% | growth at 10 µM (BT-549): 96.9% | growth at 10 µM (HL-60(TB)): 116% | growth at 10 µM (MDA-MB-468): 98.4% | growth at 10 µM (MCF7): 95.7% | growth at 10 µM (OVCAR-3): 101% | growth at 10 µM [1]: 95% | growth at 10 µM (RPMI-8226): 105% | growth at 10 µM (OVCAR-8): 95.8% | growth at 10 µM (UACC-62): 104% | growth at 10 µM (MDA-MB-435): 96.4% | growth at 10 µM [2]: 90.2% | growth at 10 µM (SF-539): 95.9% | growth at 10 µM (MOLT-4): 110% | growth at 10 µM (CAKI-1): 96.2% | growth at 10 µM (TK-10): 99.8% | growth at 10 µM [3]: 102%

O=C1c2c(nc3ccccn23)N=C(c2ccccc2)N2CCC[C@@H]12
growth at 10 µM (NCI-H322M): 106% | growth at 10 µM (SK-MEL-28): 108% | growth at 10 µM (A498): 89.3% | growth at 10 µM (COLO 205): 99.3% | growth at 10 µM (LOX IMVI): 90.1% | growth at 10 µM (SNB-75): 88.3% | growth at 10 µM (K562): 124% | growth at 10 µM (RXF 393): 98.5% | growth at 10 µM (SNB-19): 103% | growth at 10 µM (NCI-H460): 103% | growth at 10 µM (SR): 118% | growth at 10 µM (BT-549): 99.1% | growth at 10 µM (HL-60(TB)): 129% | growth at 10 µM (MDA-MB-468): 101% | growth at 10 µM (MCF7): 93% | growth at 10 µM (OVCAR-3): 105% | growth at 10 µM [1]: 94.2% | growth at 10 µM (RPMI-8226): 96.5% | growth at 10 µM (OVCAR-8): 98.7% | growth at 10 µM (UACC-62): 107% | growth at 10 µM (MDA-MB-435): 101% | growth at 10 µM [2]: 88.7% | growth at 10 µM (SF-539): 89.8% | growth at 10 µM (MOLT-4): 111% | growth at 10 µM (CAKI-1): 95.4% | growth at 10 µM (TK-10): 124% | growth at 10 µM [3]: 96.7%

Cc1ccccc1C1=Nc2nc3ccccn3c2C(=O)[C@H](Cc2ccccc2)N1
growth at 10 µM (NCI-H322M): 106% | growth at 10 µM (SK-MEL-28): 113% | growth at 10 µM (A498): 98.2% | growth at 10 µM (COLO 205): 107% | growth at 10 µM (LOX IMVI): 91.7% | growth at 10 µM (SNB-75): 70.8% | growth at 10 µM (K562): 113% | growth at 10 µM (RXF 393): 105% | growth at 10 µM (SNB-19): 109% | growth at 10 µM (NCI-H460): 103% | growth at 10 µM (SR): 122% | growth at 10 µM (BT-549): 96.9% | growth at 10 µM (HL-60(TB)): 125% | growth at 10 µM (MDA-MB-468): 104% | growth at 10 µM (MCF7): 84.9% | growth at 10 µM (OVCAR-3): 108% | growth at 10 µM [1]: 101% | growth at 10 µM (RPMI-8226): 98.4% | growth at 10 µM (OVCAR-8): 92.8% | growth at 10 µM (UACC-62): 103% | growth at 10 µM (MDA-MB-435): 98.8% | growth at 10 µM [2]: 80.6% | growth at 10 µM (SF-539): 99.4% | growth at 10 µM (MOLT-4): 111% | growth at 10 µM (CAKI-1): 88.8% | growth at 10 µM (TK-10): 138% | growth at 10 µM [3]: 102%
